Results as given in ChEMBL document CHEMBL1275449, “Potent in vitro antifungal activities of naturally occurring acetylenic acids” (Antimicrob Agents Chemother, 2008).
Calls of active or inactive are those of the source. The rule behind the calls is not given here.

Experiments:
[1] = test system: Trichophyton rubrum; experiment: Antifungal activity against Trichophyton rubrum ATCC 10218 by CLSI method; assay type: functional, organism-based
Outline: (§1)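 Growth scraped from 1- to 6-week-old potato dextrose slants and filtered through Miracloth. Diluted in 5% Alamar blue-RPMI 1640 (MOPS pH 7.0) to 2.7 × 10⁴ CFU/ml. Eleven twofold dilutions in duplicate. Fluorescence at 544 nm excitation/590 nm emission read before and after 35°C, 5 days. IC50 fitted from percent growth. MIC taken as no detectable growth; MFC from clear or blue wells plated on PD agar.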

[2] = test system: Trichophyton rubrum; experiment: Antifungal activity against Trichophyton rubrum ATCC MYA-4438 by CLSI method; assay type: functional, organism-based; outline: as §1
[3] = test system: Trichophyton mentagrophytes; experiment: Antifungal activity against Trichophyton mentagrophytes ATCC MYA-4439 by CLSI method; assay type: functional, organism-based; outline: as §1
[4] = test system: Cryptococcus neoformans; experiment: Antifungal activity against Cryptococcus neoformans ATCC 66031 after 72 hrs by CLSI method; assay type: functional, organism-based; conditions: ATCC 66031, 72 h
Outline: (§2)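 SD broth replaced RPMI because growth in RPMI was poor; other CLSI conditions were kept. Inoculum was 1.5 × 10³ CFU/ml from colonies on SD agar, checked by plating. Twofold serial dilutions (11 concentrations) in 20% DMSO-saline were tested in duplicate. OD530 was read before and after incubation at 35°C for 72 h. Percent growth gave IC50; the MIC is the lowest concentration with no detectable growth.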

[5] = test system: Pichia kudriavzevii; experiment: Antifungal activity against Candida krusei ATCC 6258 after 48 hrs by CLSI method; assay type: functional, organism-based; conditions: ATCC 6258, 48 h
Outline: (§3)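 Candida inocula came from 24–72-h SD agar colonies suspended in saline. They were diluted by OD630 standard curve into RPMI 1640 (0.2% dextrose, 0.03% glutamine, 0.165 M MOPS, pH 7.0) to 1.5 × 10³ CFU/ml. Compounds were run as 11 twofold dilutions in 20% DMSO-saline, in duplicate, at 35°C for 48 h, with OD530 read before and after. Percent growth at the top concentration, IC50, MIC, and MFC (SD agar plating) were derived.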

[6] = test system: Candida albicans; experiment: Antifungal activity against Candida albicans ATCC 14053 at 178.6 uM after 48 hrs by CLSI method; assay type: functional, organism-based
[7] = test system: Candida albicans; experiment: Antifungal activity against Candida albicans ATCC 60193 at 178.6 uM after 48 hrs by CLSI method; assay type: functional, organism-based; outline: as §3
[8] = test system: Candida albicans; experiment: Antifungal activity against Candida albicans ATCC 32354 at 178.6 uM after 48 hrs by CLSI method; assay type: functional, organism-based; outline: as §3
[9] = test system: Candida albicans; experiment: Antifungal activity against Candida albicans ATCC 90028 at 178.6 uM after 48 hrs by CLSI method; assay type: functional, organism-based; outline: as §3
[10] = test system: Candida albicans; experiment: Antifungal activity against Candida albicans ATCC 200955 at 178.6 uM after 48 hrs by CLSI method; assay type: functional, organism-based; outline: as §3
[11] = test system: Candida albicans; experiment: Antifungal activity against Fluconazole resistant Candida albicans isolate 1 at 178.6 uM after 48 hrs by CLSI method; assay type: functional, organism-based
Outline: (§4)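 Candida in CLSI broth microdilution. Saline colony suspension set to 1.5 × 10³ CFU/ml (final) in MOPS-buffered RPMI 1640, pH 7.0. Test agent given as twofold serial dilutions in 20% DMSO-saline, duplicate wells. 35°C for 48 h. Growth read as OD530 before and after incubation. Percent inhibition scored at the highest test concentration.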

[12] = test system: Candida albicans; experiment: Antifungal activity against Fluconazole resistant Candida albicans isolate 17 at 178.6 uM after 48 hrs by CLSI method; assay type: functional, organism-based; outline: as §4
[13] = test system: Nakaseomyces glabratus; experiment: Antifungal activity against Candida glabrata ATCC 90030 at 178.6 uM after 48 hrs by CLSI method; assay type: functional, organism-based; outline: as §3
[14] = test system: Candida parapsilosis; experiment: Antifungal activity against Candida parapsilosis ATCC 22019 at 178.6 uM after 48 hrs by CLSI method; assay type: functional, organism-based
Outline: (§5)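 Yeast suspensions made from 3-5 colonies off 24-72 h SD agar plates in saline. They were diluted by OD630 standard curve in RPMI 1640 (0.2% dextrose, 0.03% glutamine, 0.165 M MOPS, pH 7.0) to 1.5 × 10³ CFU/ml. Twofold dilutions (11 concentrations, 20% DMSO-saline) run in duplicate. OD530 read before and after 35°C, 48 h. Line values are top test concentrations; no-growth endpoints give MIC/MFC.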

[15] = test system: SK-MEL; experiment: Cytotoxicity against human SK-MEL cells up to 32 uM by neutral red method; assay type: cell-based
Outline: (§6)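 Neutral red uptake cytotoxicity, top concentration 32 μM.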

[16] = test system: KB; experiment: Cytotoxicity against human KB cells up to 32 uM by neutral red method; assay type: cell-based; outline: as §6
[17] = test system: BT-549; experiment: Cytotoxicity against human BT549 cells up to 32 uM by neutral red method; assay type: cell-based; outline: as §6
[18] = test system: SK-OV-3; experiment: Cytotoxicity against human SKOV3 cells up to 32 uM by neutral red method; assay type: cell-based; outline: as §6
[19] = test system: Vero; experiment: Cytotoxicity against African green monkey Vero cells up to 32 uM by neutral red method; assay type: cell-based; conditions: chlorocebus sabaeus; outline: as §6
[20] = test system: LLC-PK1; experiment: Cytotoxicity against pig LLC-PK1 cells up to 32 uM by neutral red method; assay type: cell-based, Sus scrofa; outline: as §6
[21] = test system: Candida tropicalis; experiment: Antifungal activity against Candida tropicalis ATCC 750 at 178.6 uM after 48 hrs by CLSI method; assay type: functional, organism-based; outline: as §5
[22] = test system: Cryptococcus neoformans; experiment: Antifungal activity against Cryptococcus neoformans ATCC 90113 at 178.6 uM after 72 hrs by CLSI method; assay type: functional, organism-based; outline: as §2
[23] = test system: Cryptococcus neoformans; experiment: Antifungal activity against Cryptococcus neoformans ATCC 66031 at 178.6 uM after 72 hrs by CLSI method; assay type: functional, organism-based; outline: as §2
[24] = test system: Aspergillus fumigatus; experiment: Antifungal activity against Aspergillus fumigatus ATCC 204305 at 178.6 uM after 48 hrs by CLSI method; assay type: functional, organism-based
[25] = test system: Aspergillus fumigatus; experiment: Antifungal activity against Aspergillus fumigatus ATCC 90906 at 178.6 uM after 48 hrs by CLSI method; assay type: functional, organism-based
[26] = test system: Aspergillus flavus; experiment: Antifungal activity against Aspergillus flavus ATCC 204304 at 178.6 uM after 48 hrs by CLSI method; assay type: functional, organism-based
[27] = test system: Aspergillus niger; experiment: Antifungal activity against Aspergillus niger ATCC 16404 at 178.6 uM after 48 hrs by CLSI method; assay type: functional, organism-based
[28] = test system: Trichophyton mentagrophytes; experiment: Antifungal activity against Trichophyton mentagrophytes ATCC MYA-4439 at 178.6 uM after 5 days by CLSI method; assay type: functional, organism-based
[29] = test system: Trichophyton mentagrophytes; experiment: Antifungal activity against Trichophyton mentagrophytes ATCC 9533 at 178.6 uM after 5 days by CLSI method; assay type: functional, organism-based
[30] = test system: Trichophyton rubrum; experiment: Antifungal activity against Trichophyton rubrum ATCC MYA-4438 at 178.6 uM after 5 days by CLSI method; assay type: functional, organism-based
[31] = test system: Trichophyton rubrum; experiment: Antifungal activity against Trichophyton rubrum ATCC 10218 at 178.6 uM after 5 days by CLSI method; assay type: functional, organism-based

SMILES: CCCCCCCCC#CCCCCCCCC(=O)O
- IC50 [1]: > 179 µM
- IC50 [2]: 80.2 µM
- IC50 [3]: > 179 µM
- IC50 [4]: > 179 µM
- IC50 [5]: > 179 µM
- Activity [6]: inactive
- Activity [7]: inactive
- Activity [8]: inactive
- Activity [9]: inactive
- Activity [10]: inactive
- Activity [11]: inactive
- Activity [12]: inactive
- Activity [13]: inactive
- Activity [14]: inactive
- Activity [15]: Non-toxic
- Activity [16]: Non-toxic
- Activity [17]: Non-toxic
- Activity [18]: Non-toxic
- Activity [19]: Non-toxic
- Activity [20]: Non-toxic
- Activity [21]: inactive
- Activity [22]: inactive
- Activity [23]: inactive
- Activity [24]: inactive
- Activity [25]: inactive
- Activity [26]: inactive
- Activity [27]: inactive
- Activity [28]: inactive
- Activity [29]: inactive
- Activity [30]: inactive
- Activity [31]: inactive
